The structures appear in SMILES notation.

The subject of one series is Porphyromonas gingivalis. The series can be described thus: Antibiofilm activity against Porphyromonas gingivalis ATCC 33277 assessed as inhibition of Porphyromonas gingivalis ATCC 33277 adherence to Streptococcus gordonii after 22 hrs by laser scanning confocal microscopic analysis. Type of series: functional, organism-based. An outline of the steps: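 S. gordonii DL-1, labelled with hexidium iodide and adjusted to OD600 0.8 in PBS, is grown 24 h at 37 °C with shaking under anaerobic conditions on coverslips. Carboxyfluorescein-labelled P. gingivalis (OD600 0.4) is pre-incubated 30 min with compound (final 0–60 μM, 0.1% DMSO) and added, then incubated anaerobically 22 h. After PFA fixation, confocal imaging reads the green/red fluorescence ratio. IC50 is the concentration halving that ratio. Triplicates, three independent experiments.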
As for `CCN(CC)c1nc(-c2cn(-c3ccc(-c4nc(-c5ccccc5)c(-c5ccccc5)o4)cc3)nn2)nc(N(CC)CC)n1`, the IC50 result is “Not Active”.
Same read-out and setting: the entry for `COc1ccc(-c2nc(-c3ccc(-n4cc(-c5nc(Nc6ccc(F)cc6)nc(Nc6ccc(F)cc6)n5)nn4)cc3)oc2-c2ccc(OC)cc2)cc1` is “Not Active”; for `COc1ccccc1-c1cn(-c2ccc([S+]([O-])Cc3nc(-c4ccccc4)c(-c4ccccc4)o3)cc2)nn1` (stereo unspecified) it is “Not Active”; for `COc1ccc(-c2nc(-c3ccccc3-n3cc(-c4nc(Nc5ccc(F)cc5)nc(Nc5ccc(F)cc5)n4)nn3)oc2-c2ccc(OC)cc2)cc1` it is “Not Active”.
Take `COc1ccc2cc(-c3cn(-c4ccc([S+]([O-])Cc5nc(-c6ccccc6)c(-c6ccccc6)o5)cc4)nn3)ccc2c1` (stereo unspecified): the IC50 result was “Not Active”.
`Fc1ccccc1Nc1nc(Nc2ccccc2F)nc(-c2cn(-c3ccc(-c4nc(-c5ccc(Cl)cc5)c(-c5ccc(Cl)cc5)o4)cc3)nn2)n1`: the IC50 entry is given as “Not Active”.
Still for that read-out and setting: the same measure for `[O-][S+](Cc1nc(-c2ccccc2)c(-c2ccccc2)o1)c1ccc(-n2cc(-c3ccccc3C(F)(F)F)nn2)cc1` (stereo unspecified): “Not Active”.
Turning to `Fc1ccccc1Nc1nc(Nc2ccccc2F)nc(-c2cn(-c3cccc(-c4nc(-c5ccco5)c(-c5ccco5)o4)c3)nn2)n1`, the IC50 result is reported as “Not Active”.
Still for that read-out and setting: the entry for `CCN(CC)c1nc(-c2cn(-c3cccc(-c4nc(-c5ccc(F)cc5)c(-c5ccc(F)cc5)o4)c3)nn2)nc(N(CC)CC)n1` is “Not Active”; for `CCN(CC)c1nc(-c2cn(-c3cccc(-c4nc(-c5ccco5)c(-c5ccco5)o4)c3)nn2)nc(N(CC)CC)n1` it is “Not Active”; for `COc1ccc(-c2nc(-c3cccc(-n4cc(-c5nc(Nc6ccc(F)cc6)nc(Nc6ccc(F)cc6)n5)nn4)c3)oc2-c2ccc(OC)cc2)cc1` it is “Not Active”.
`Fc1ccc(Nc2nc(Nc3ccc(F)cc3)nc(-c3cn(-c4ccc(-c5nc(-c6ccccc6)c(-c6ccccc6)o5)cc4)nn3)n2)cc1`: the IC50 entry is “Not Active”.
Still for that read-out and setting: the same measure for `[O-][S+](Cc1nc(-c2ccccc2)c(-c2ccccc2)o1)c1ccc(-n2cc(-c3ccc(F)cc3)nn2)cc1` (stereo unspecified): “Not Active”.
Still for that read-out and setting: the entry for `COc1ccc2cc(-c3cn(-c4ccc(S(=O)(=O)Cc5nc(-c6ccccc6)c(-c6ccccc6)o5)cc4)nn3)ccc2c1` is “Not Active”.
Regarding `CCN(CC)c1nc(-c2cn(-c3ccc(-c4nc(-c5ccco5)c(-c5ccco5)o4)cc3)nn2)nc(N(CC)CC)n1`, the IC50 entry is “Not Active”.
Turning to `O=S(=O)(Cc1nc(-c2ccccc2)c(-c2ccccc2)o1)c1ccc(-n2cc(-c3cccnc3)nn2)cc1`, the IC50 result was “Not Active”.
Regarding `Fc1ccc(Nc2nc(Nc3ccc(F)cc3)nc(-c3cn(-c4cccc(-c5nc(-c6ccc(F)cc6)c(-c6ccc(F)cc6)o5)c4)nn3)n2)cc1`, the IC50 result is “Not Active”.
Still for that read-out and setting: the entry for `CCCCCc1ccc(-c2cn(-c3ccc([S+]([O-])Cc4nc(-c5ccccc5)c(-c5ccccc5)o4)cc3)nn2)cc1` (stereo unspecified) is “Not Active”.
On to `Fc1ccccc1Nc1nc(Nc2ccccc2F)nc(-c2cn(-c3ccc(-c4nc(-c5ccco5)c(-c5ccco5)o4)cc3)nn2)n1`, for which the IC50 entry is “Not Active”.
Still for that read-out and setting: the entry for `Fc1ccccc1Nc1nc(Nc2ccccc2F)nc(-c2cn(-c3ccc(-c4nc(-c5ccccc5)c(-c5ccccc5)o4)cc3)nn2)n1` is “Not Active”; for `CCN(CC)c1nc(-c2cn(-c3cccc(-c4nc(-c5ccc(OC)cc5)c(-c5ccc(OC)cc5)o4)c3)nn2)nc(N(CC)CC)n1` it is “Not Active”.
On the same count and under the same terms, the entry for `Fc1ccc(Nc2nc(Nc3ccc(F)cc3)nc(-c3cn(-c4ccccc4-c4nc(-c5ccccc5)c(-c5ccccc5)o4)nn3)n2)cc1` is “Not Active”.
Same read-out and setting: the same measure for `COc1ccc(-c2nc(-c3cccc(-n4cc(-c5nc(Nc6ccccc6F)nc(Nc6ccccc6F)n5)nn4)c3)oc2-c2ccc(OC)cc2)cc1`: “Not Active”.
For `[O-][S+](Cc1nc(-c2ccccc2)c(-c2ccccc2)o1)c1ccc(-n2cc(-c3ccc(Oc4ccccc4)cc3)nn2)cc1` (stereo unspecified), the IC50 entry is listed as “Not Active”.
Regarding `[O-][S+](Cc1nc(-c2ccccc2)c(-c2ccccc2)o1)c1ccc(-n2cc(-c3cccnc3)nn2)cc1` (stereo unspecified), the IC50 result was “Not Active”.
On the same count and under the same terms, the entry for `O=S(=O)(Cc1nc(-c2ccccc2)c(-c2ccccc2)o1)c1ccc(-n2cc(-c3ccccc3C(F)(F)F)nn2)cc1` is “Not Active”.
Still for that read-out and setting: the same measure for `[O-][S+](Cc1nc(-c2ccccc2)c(-c2ccccc2)o1)c1ccc(-n2cc(-c3cc(C(F)(F)F)cc(C(F)(F)F)c3)nn2)cc1` (stereo unspecified): “Not Active”.

A further series deals with TIGK. Description: Cytotoxicity against human TIGK cells assessed as increase in LDH release at 5 to 40 uM after 18 hrs by LDH release assay. Type of series: cell-based. In a few lines:
(§1)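 Immortalized gingival keratinocytes (TIGK) are seeded at 4000 cells/well, grown 24 h, then exposed 18 h to compound in fresh medium. Supernatant is mixed with LDH substrate for 30 min at room temperature, stopped, and read at OD 490 nm. Kit lysis buffer for 1 h serves as the positive control; medium alone is the negative control. Triplicate samples.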
(In general: Release of lactate dehydrogenase indicates damage to the cell membrane.)
Regarding `CCN(CC)c1nc(-c2cn(-c3ccc(-c4nc(-c5ccc(Cl)cc5)c(-c5ccc(Cl)cc5)o4)cc3)nn2)nc(N(CC)CC)n1`, the Activity result is reported as “Non-Toxic”.

In the next series the test system is TIGK. Description: Cytotoxicity against human TIGK cells assessed as increase in LDH release at 5 to 60 uM after 18 hrs by LDH release assay. Type of series: cell-based. An outline of the steps:
as §1
Turning to `Fc1ccc(Nc2nc(Nc3ccc(F)cc3)nc(-c3cn(-c4cccc(-c5nc(-c6ccccc6)c(-c6ccccc6)o5)c4)nn3)n2)cc1`, the Activity entry is recorded as “Non-Toxic”.
Same read-out and setting: the same measure for `Fc1ccc(Nc2nc(Nc3ccc(F)cc3)nc(-c3cn(-c4ccccc4-c4nc(-c5ccco5)c(-c5ccco5)o4)nn3)n2)cc1`: “Non-Toxic”.

Another series has as its system TIGK. Description: Cytotoxicity against human TIGK cells assessed as increase in LDH release at 5 to 20 uM after 18 hrs by LDH release assay. Type of series: cell-based. An outline of the steps: as §1
In the case of `Fc1ccc(Nc2nc(Nc3ccc(F)cc3)nc(-c3cn(-c4ccc(-c5nc(-c6ccc(F)cc6)c(-c6ccc(F)cc6)o5)cc4)nn3)n2)cc1`, the Activity entry was “Non-Toxic”.

A further series deals with TIGK. The series can be described thus: Cytotoxicity against human TIGK cells assessed as reduction in ATP levels at 5 to 40 uM after 18 hrs by CellTiterGlo reagent-based assay. The format is cell-based. In a few lines: (§2)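 TIGK cells are seeded at 4000/well and grown 24 h, then exposed 18 h to compound. They are washed three times with PBS and treated with CellTiterGlo substrate, 2 min with shaking plus 10 min static. Total ATP is read by luminescence. Reduction is judged against cells in medium with 0.1% DMSO, p<0.05.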
(In general: ATP-based viability assays read luminescence as a measure of living cells.)
On to `CCN(CC)c1nc(-c2cn(-c3ccc(-c4nc(-c5ccc(Cl)cc5)c(-c5ccc(Cl)cc5)o4)cc3)nn2)nc(N(CC)CC)n1`, for which the Activity entry is recorded as “Non-Toxic”.

For a further series, the system named is TIGK. The series can be described thus: Cytotoxicity against human TIGK cells assessed as reduction in ATP levels at 5 to 60 uM after 18 hrs by CellTiterGlo reagent-based assay. Type of series: cell-based. In a few lines: as §2
Regarding `Fc1ccc(Nc2nc(Nc3ccc(F)cc3)nc(-c3cn(-c4ccccc4-c4nc(-c5ccco5)c(-c5ccco5)o4)nn3)n2)cc1`, the Activity result is “Non-Toxic”.

The subject of a further series is TIGK. The series can be described thus: Cytotoxicity against human TIGK cells assessed as reduction in ATP levels at 5 to 20 uM after 18 hrs by CellTiterGlo reagent-based assay. Type of series: cell-based. In a few lines: as §2
In the case of `Fc1ccc(Nc2nc(Nc3ccc(F)cc3)nc(-c3cn(-c4ccc(-c5nc(-c6ccc(F)cc6)c(-c6ccc(F)cc6)o5)cc4)nn3)n2)cc1`, the Activity entry is “Non-Toxic”.

The test system of a further series is TIGK. Description: Cytotoxicity against human TIGK cells assessed as reduction in ATP levels after 18 hrs by CellTiterGlo reagent-based assay. The format is cell-based. In a few lines: as §2
With `Fc1ccc(Nc2nc(Nc3ccc(F)cc3)nc(-c3cn(-c4cccc(-c5nc(-c6ccccc6)c(-c6ccccc6)o5)c4)nn3)n2)cc1`, the Activity entry is recorded as “Dose-dependent effect”.

Another series has as its system TIGK. The series can be described thus: Cytotoxicity against human TIGK cells assessed as reduction in ATP levels at 60 uM after 18 hrs by CellTiterGlo reagent-based assay. The format is cell-based. An outline of the steps: as §2
`Fc1ccc(Nc2nc(Nc3ccc(F)cc3)nc(-c3cn(-c4cccc(-c5nc(-c6ccccc6)c(-c6ccccc6)o5)c4)nn3)n2)cc1`: the Activity result is recorded as “Toxic”.

The values above are taken from ChEMBL document CHEMBL4368869, “'Second-generation' 1,2,3-triazole-based inhibitors of Porphyromonas gingivalis adherence to oral streptococci and biofilm formation” (Medchemcomm, 2019).
